From ChEMBL document CHEMBL3867440, “Hernandezine, a Bisbenzylisoquinoline Alkaloid with Selective Inhibitory Activity against Multidrug-Resistance-Linked ATP-Binding Cassette Drug Transporter ABCB1” (J Nat Prod, 2016)

Assays:
KB-V1 [1] = experiment: Induction of apoptosis in human KBV1 cells assessed as early apoptotic cells at 1 uM after 48 hrs by Annexin V-FITC/propidium iodide staining based FACS analysis (reference value: 5.3%); type: functional
KB 3-1 [2] = experiment: Induction of apoptosis in human KB-3-1 cells assessed as late apoptotic cells at 1 uM after 48 hrs by Annexin V-FITC/propidium iodide staining based FACS analysis (reference value: 5.8%); type: functional
KB-V1 [3] = experiment: Induction of apoptosis in human KBV1 cells assessed as necrotic cells at 1 uM after 48 hrs by Annexin V-FITC/propidium iodide staining based FACS analysis (reference value: 1%); type: functional
KB 3-1 [4] = experiment: Potentiation of colchicine-induced apoptosis in human KB-3-1 cells assessed as early apoptotic cells at 1 uM after 48 hrs by Annexin V-FITC/propidium iodide staining based FACS analysis (reference value: 30.5%); type: functional
[5] = target: T1, ATP-dependent translocase ABCB1 (Homo sapiens, UniProt P08183); experiment: Inhibition of human ABCB1 transfected in HEK293 cells assessed as potentiation of doxorubicin-induced cytotoxicity by measuring doxorubicin resistance ratio at 1000 nM after 72 hrs by CCK8 assay relative to parental HEK293 cells (reference value: 96); type: cell-based; conditions: hek293, 72 h, 1 µM
[6] = target: T1, ATP-dependent translocase ABCB1; experiment: Inhibition of ABCB1 in human NCI-ADR-RES cells assessed as potentiation of vincristine-induced cytotoxicity by measuring vincristine resistance ratio at 1000 nM after 72 hrs by MTT assay relative to parental OVCAR8 cells (reference value: 435); type: cell-based; conditions: ovcar-8, 72 h, 1 µM
Outline: (§1)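 Cells were kept in drug-free DMEM with 10% FCS for 7 days before assay, then plated at 5000 cells/well for 24 h. Drug at various concentrations was added with a nontoxic fixed level of modulator for 72 h, and the read-out was MTT. IC50 came from fitted curves (≥3 experiments). RR = IC50 of the resistant line / IC50 of the parental line.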

KB 3-1 [7] = experiment: Induction of apoptosis in human KB-3-1 cells assessed as viable cells at 1 uM after 48 hrs by Annexin V-FITC/propidium iodide staining based FACS analysis (reference value: 88.4%); type: functional; conditions: KB 3-1, 48 h, read-out: Activity
KB 3-1 [8] = experiment: Induction of apoptosis in human KB-3-1 cells assessed as early apoptotic cells at 1 uM after 48 hrs by Annexin V-FITC/propidium iodide staining based FACS analysis (reference value: 5.1%); type: functional
[9] = target: T1, ATP-dependent translocase ABCB1; experiment: Inhibition of ABCB1 in human NCI-ADR-RES cells assessed as potentiation of colchicine-induced cytotoxicity by measuring colchicine resistance ratio at 1000 nM after 72 hrs by MTT assay relative to parental OVCAR8 cells (reference value: 59); type: cell-based; conditions: ovcar-8, 72 h, 1 µM; outline: as §1
KB 3-1 [10] = experiment: Potentiation of colchicine-induced apoptosis in human KB-3-1 cells assessed as viable cells at 1 uM after 48 hrs by Annexin V-FITC/propidium iodide staining based FACS analysis (reference value: 38.9%); type: functional; conditions: KB 3-1, 48 h, read-out: Activity
KB 3-1 [11] = experiment: Potentiation of colchicine-induced apoptosis in human KB-3-1 cells assessed as late apoptotic cells at 1 uM after 48 hrs by Annexin V-FITC/propidium iodide staining based FACS analysis (reference value: 25.7%); type: functional
[12] = target: T1, ATP-dependent translocase ABCB1; experiment: Inhibition of ABCB1 in human NCI-ADR-RES cells assessed as potentiation of doxorubicin-induced cytotoxicity by measuring doxorubicin resistance ratio at 1000 nM after 72 hrs by MTT assay relative to parental OVCAR8 cells (reference value: 46); type: cell-based; conditions: ovcar-8, 72 h, 1 µM; outline: as §1
[13] = target: T1, ATP-dependent translocase ABCB1; experiment: Inhibition of ABCB1 in human KBV1 cells assessed as potentiation of doxorubicin-induced cytotoxicity by measuring doxorubicin resistance ratio at 1000 nM after 72 hrs by MTT assay relative to parental KB-3-1 cells (reference value: 34); type: cell-based; conditions: kbv1, 72 h, 1 µM; outline: as §1
[14] = target: T1, ATP-dependent translocase ABCB1; experiment: Inhibition of ABCB1 in human KBV1 cells assessed as potentiation of vincristine-induced cytotoxicity by measuring vincristine resistance ratio at 1000 nM after 72 hrs by MTT assay relative to parental KB-3-1 cells (reference value: 356); type: cell-based; conditions: kbv1, 72 h, 1 µM; outline: as §1
KB 3-1 [15] = experiment: Potentiation of colchicine-induced apoptosis in human KB-3-1 cells assessed as necrotic cells at 1 uM after 48 hrs by Annexin V-FITC/propidium iodide staining based FACS analysis (reference value: 4.9%); type: functional
[16] = target: T1, ATP-dependent translocase ABCB1; experiment: Inhibition of ABCB1 in human KBV1 cells assessed as potentiation of colchicine-induced cytotoxicity by measuring colchicine resistance ratio at 1000 nM after 72 hrs by MTT assay relative to parental KB-3-1 cells (reference value: 55); type: cell-based; conditions: kbv1, 72 h, 1 µM; outline: as §1
KB-V1 [17] = experiment: Induction of apoptosis in human KBV1 cells assessed as late apoptotic cells at 1 uM after 48 hrs by Annexin V-FITC/propidium iodide staining based FACS analysis (reference value: 7.6%); type: functional
KB 3-1 [18] = experiment: Induction of apoptosis in human KB-3-1 cells assessed as necrotic cells at 1 uM after 48 hrs by Annexin V-FITC/propidium iodide staining based FACS analysis (reference value: 0.7%); type: functional
KB-V1 [19] = experiment: Induction of apoptosis in human KBV1 cells assessed as viable cells at 1 uM after 48 hrs by Annexin V-FITC/propidium iodide staining based FACS analysis (reference value: 86.1%); type: functional; conditions: KB-V1, 48 h, read-out: Activity
HEK293 = experiment: Inhibition of human wild-type ABCG2 transfected in HEK293 cells assessed as potentiation of mitoxantrone-induced cytotoxicity by measuring mitoxantrone resistance ratio at 3000 nM after 72 hrs by CCK8 assay relative to parental HEK293 cells

T1 sequence (P08183 whole entry): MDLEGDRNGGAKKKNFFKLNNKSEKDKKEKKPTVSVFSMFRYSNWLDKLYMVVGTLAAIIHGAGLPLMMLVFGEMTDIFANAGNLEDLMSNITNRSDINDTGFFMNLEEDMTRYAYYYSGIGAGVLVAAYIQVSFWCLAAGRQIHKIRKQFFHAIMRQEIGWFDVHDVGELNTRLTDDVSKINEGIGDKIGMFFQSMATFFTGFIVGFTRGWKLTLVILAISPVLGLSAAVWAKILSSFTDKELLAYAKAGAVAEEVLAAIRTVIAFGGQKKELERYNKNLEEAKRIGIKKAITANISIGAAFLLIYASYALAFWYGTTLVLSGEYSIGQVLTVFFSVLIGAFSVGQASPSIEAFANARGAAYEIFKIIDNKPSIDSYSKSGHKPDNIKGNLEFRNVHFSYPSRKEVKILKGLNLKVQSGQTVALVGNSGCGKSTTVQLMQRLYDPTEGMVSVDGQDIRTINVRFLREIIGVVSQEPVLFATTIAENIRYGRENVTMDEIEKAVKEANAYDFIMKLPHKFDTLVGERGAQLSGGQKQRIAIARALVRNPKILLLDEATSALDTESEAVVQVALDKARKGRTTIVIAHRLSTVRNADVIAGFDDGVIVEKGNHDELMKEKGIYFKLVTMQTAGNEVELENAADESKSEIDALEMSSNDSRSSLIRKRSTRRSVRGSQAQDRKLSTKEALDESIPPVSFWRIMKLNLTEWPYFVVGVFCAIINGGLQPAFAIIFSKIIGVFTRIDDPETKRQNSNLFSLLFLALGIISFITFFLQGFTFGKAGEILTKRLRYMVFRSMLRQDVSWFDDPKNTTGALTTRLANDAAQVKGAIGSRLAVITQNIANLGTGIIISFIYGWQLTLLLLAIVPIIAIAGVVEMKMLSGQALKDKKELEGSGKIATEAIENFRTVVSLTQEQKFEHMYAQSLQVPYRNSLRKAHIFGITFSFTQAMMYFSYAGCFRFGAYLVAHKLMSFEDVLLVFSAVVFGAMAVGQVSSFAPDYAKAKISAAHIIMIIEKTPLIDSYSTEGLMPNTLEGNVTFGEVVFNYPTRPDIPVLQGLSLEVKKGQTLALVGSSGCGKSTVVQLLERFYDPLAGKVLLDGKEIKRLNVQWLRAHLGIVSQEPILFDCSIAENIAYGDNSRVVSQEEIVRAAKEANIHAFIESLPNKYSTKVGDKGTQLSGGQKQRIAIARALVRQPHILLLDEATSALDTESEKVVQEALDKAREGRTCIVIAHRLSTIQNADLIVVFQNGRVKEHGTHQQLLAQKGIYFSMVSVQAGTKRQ

Compound	Activity (KB-V1 [1]) [%]	Activity (KB 3-1 [2]) [%]	Activity (KB-V1 [3]) [%]	Activity (KB 3-1 [4]) [%]	Ratio [5]	Ratio [6]	viability at 1 µM (KB 3-1 [7]) [%]	Activity (KB 3-1 [8]) [%]	Ratio [9]	viability at 1 µM (KB 3-1 [10]) [%]	Activity (KB 3-1 [11]) [%]	Ratio [12]	Ratio [13]	Ratio [14]	Activity (KB 3-1 [15]) [%]	Ratio [16]	Activity (KB-V1 [17]) [%]	Activity (KB 3-1 [18]) [%]	viability at 1 µM (KB-V1 [19]) [%]	Ratio (HEK293)
COc1cc2c(cc1OC)CN(CCc1ccc(NC(=O)c3cc(OC)c(OC)cc3NC(=O)c3cnc4ccccc4c3)cc1)CC2 [TARIQUIDAR]	3.5	4.4	0.2	30.2	5	4	92.1	3.3	1	37.2	27	3	1	1	5.6	1	5.2	0.2	91.1	–
COc1ccc2c3c([nH]c2c1)[C@H](C=C(C)C)N1C(=O)[C@@H]2CCCN2C(=O)[C@@H]1C3	–	–	–	–	–	–	–	–	–	–	–	–	–	–	–	–	–	–	–	7
